The values below come from ChEMBL document CHEMBL5338714, “Design, synthesis and biological evaluation of biphenyl-benzamides as potent FtsZ inhibitors” (Eur J Med Chem, 2022).

Converted amounts (≈) assume the structure as drawn. The source made the active and inactive calls.

Data set [1] relates to Staphylococcus aureus. The data set can be described thus: Antibacterial activity against ampicillin-resistant Staphylococcus aureus 669 assessed as bacterial growth inhibition incubated for 18 hrs by CLSI based broth microdilution method. It counts as functional. In short, it runs like this: (§1)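 Broth microdilution to CLSI guidelines. Log-phase bacteria grown in Mueller Hinton broth, diluted, then exposed to 2-fold serial dilutions of compound (128 to 0.25 µg/mL or 2 to 0.004 µg/mL). Incubated aerobically 18 h at 37 °C. Growth read as OD600. MIC = lowest concentration giving ≥90% growth inhibition. Three independent assays.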

Data set [2] in a line: Metabolic stability in mouse liver microsomes assessed as compound remaining preincubated for 5 mins followed by NADPH addition measured after 45 mins by LC/MS analysis. It counts as ADME, Microsome. To be noted: time 50 min, read-out: Stability. In short, it runs like this:
(§2)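 Liver microsomes (final protein 0.75 mg/mL) with compound in 100 mM phosphate buffer pH 7.4, preincubated 5 min at 37 °C. Reaction started with NADPH regeneration system, stopped at 5, 15, 30 and 45 min with acetonitrile containing internal standard. Percent remaining measured by LC/MS, with ketanserin as reference; variation given as RSD of area ratio.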
For orientation: Liver microsomes are vesicles of endoplasmic reticulum, rich in cytochrome P450 enzymes.

The target in data set [3] is T1, Cell division protein FtsZ (Staphylococcus aureus) (UniProt P0A031).
T1 sequence (whole entry): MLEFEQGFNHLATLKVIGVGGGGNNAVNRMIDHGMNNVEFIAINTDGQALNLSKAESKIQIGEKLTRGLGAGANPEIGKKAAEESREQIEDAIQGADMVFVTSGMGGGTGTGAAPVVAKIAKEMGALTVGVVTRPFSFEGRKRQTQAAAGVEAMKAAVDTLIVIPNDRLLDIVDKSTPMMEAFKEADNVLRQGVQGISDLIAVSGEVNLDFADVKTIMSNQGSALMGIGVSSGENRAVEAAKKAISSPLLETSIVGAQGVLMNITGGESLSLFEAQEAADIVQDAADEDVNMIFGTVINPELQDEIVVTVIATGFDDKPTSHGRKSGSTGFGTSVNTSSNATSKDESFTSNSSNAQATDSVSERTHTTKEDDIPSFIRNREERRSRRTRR
The data set can be described thus: Inhibition of recombinant Staphylococcus aureus FtsZ assessed as FtsZ polymerization at 10 ug/ml in presence of GTP by absorbance based turbidity assay. To be noted: dose 10.0 µg/ml. In short, it runs like this: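 Recombinant S. aureus FtsZ (12 µM) with 1 mM GTP and compound in 50 mM Hepes, 50 mM KCl, 5 mM MgCl2. Polymerization followed continuously at 25 °C as light scattering (A340).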

In data set [4] the test system is Bacillus subtilis. Description: Induction of morphological changes in Bacillus subtilis ATCC9372 assessed as increase in cell length at MIC incubated for 3 hrs by microscopic analysis (reference value: 10 um). It counts as functional.
A short description of data set [5]: Metabolic stability in mouse liver microsomes assessed as compound remaining preincubated for 5 mins followed by NADPH addition measured after 30 mins by LC/MS analysis. It counts as ADME, Microsome. To be noted: time 35 min, read-out: Stability. In short, it runs like this:
as §2

A short description of data set [6]: Metabolic stability in human liver microsomes assessed as compound remaining preincubated for 5 mins followed by NADPH addition measured after 5 mins by LC/MS analysis. It counts as ADME, Microsome. The following applies: time 10 min, read-out: Stability. In outline:
as §2

The nature of data set [7]: Tmax in ICR mouse at 5 mg/kg, po measured for 0.25 to 24 hrs by LC-MS/MS analysis. It counts as ADME, organism-based. To be noted: in vivo, time 0.25-24 hrs. In short, it runs like this:
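Male ICR mice dosed orally with a solution of 5% DMSO, 4% ethanol, 5% Cremophor EL and 86% water. Blood collected at 15, 30 min, 1, 2, 4, 6, 8 and 24 h; plasma stored at -20 °C. Plasma levels measured by LC-MS/MS; parameters by non-compartmental analysis, with bioavailability relative to the 1 mg/kg iv dose.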

Data set [8] relates to Bacillus subtilis. The data set can be described thus: Antibacterial activity against Bacillus subtilis BS01 assessed as bacterial growth inhibition incubated for 18 hrs by CLSI based broth microdilution method. It counts as functional. In short, it runs like this: (§3)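 CLSI broth microdilution. Log-phase bacteria in Mueller Hinton broth added to 2-fold serial dilutions spanning 128 to 0.25 or 2 to 0.004 µg/mL. Incubated aerobically for 18 h at 37 °C, then OD600 read. MIC is the lowest concentration giving ≥90% growth inhibition; three independent assays.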
(In general: Dilution methods test growth across graded concentrations, often in twofold steps.)

The subject of data set [9] is Bacillus subtilis. Description: Antibacterial activity against Bacillus subtilis 618 assessed as bacterial growth inhibition incubated for 18 hrs by CLSI based broth microdilution method. It counts as functional. In outline: as §3
Data set [10] relates to Staphylococcus aureus. The data set can be described thus: Antibacterial activity against methicillin-resistant Staphylococcus aureus shhsE1 assessed as bacterial growth inhibition incubated for 18 hrs by CLSI based broth microdilution method. It counts as functional. In outline:
as §1

A short description of data set [11]: Metabolic stability in rat liver microsomes assessed as compound remaining preincubated for 5 mins followed by NADPH addition measured after 45 mins by LC/MS analysis. It counts as ADME, Microsome. To be noted: time 50 min, read-out: Stability. In short, it runs like this: as §2
In data set [12] the test system is Staphylococcus aureus. Description: Bactericidal activity against Staphylococcus aureus ATCC25923 incubated for 24 hrs by broth microdilution method. It counts as functional. In short, it runs like this: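 MBC from the broth microdilution plates (MHB, 2-fold dilutions). After 24 h, 5 µL aliquots from clear wells were plated on LB agar and incubated aerobically 24 h at 37 °C, then colonies counted. MBC = lowest concentration with no colonies.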

The test system of data set [13] is Bacillus subtilis. The data set can be described thus: Antibacterial activity against Bacillus subtilis ATCC9372 assessed as reduction in bacterial count at 2 times MIC measured for 3 hrs by time kill curve assay. It counts as functional, organism-based. In short, it runs like this: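 Time-kill: log-phase cultures diluted to about 10^6 CFU/mL in MHB with compound at 1×, 2×, 4× or 8× MIC (vancomycin at 2× MIC), shaken at 37 °C. Samples taken at 3, 6, 12 and 24 h, serially diluted and plated on LB agar. Colonies counted after 24 h at 37 °C; detection limit 10^3 CFU/mL.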

The nature of data set [14]: Metabolic stability in mouse liver microsomes assessed as compound remaining preincubated for 5 mins followed by NADPH addition measured immediately by LC/MS analysis. The following applies: read-out: Stability. It counts as ADME, Microsome.
Another data set has as its system Pseudomonas aeruginosa. Description: Antibacterial activity against Pseudomonas aeruginosa 15690 assessed as bacterial growth inhibition incubated for 18 hrs by CLSI based broth microdilution method. It counts as functional. In outline: as §1
A short description of data set [15]: Metabolic stability in mouse liver microsomes assessed as intrinsic clearance preincubated for 5 mins followed by NADPH addition measured upto 45 mins by LC/MS analysis. It counts as ADME, Microsome. The following applies: time < 50 min, read-out: CLH. In short, it runs like this:
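Liver microsomes at 0.75 mg/mL final protein, with test article and NADPH regeneration system (6 mM) in 100 mM phosphate buffer, pH 7.4. Preincubated 5 min at 37 °C, then started with NADPH. Quenched with acetonitrile containing internal standard at 5, 15, 30 and 45 min, centrifuged, and percent remaining measured by LC/MS. Ketanserin served as reference.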

Data set [16] concerns the target T1, Cell division protein FtsZ (Staphylococcus aureus). Description: Inhibition of recombinant Staphylococcus aureus FtsZ-mediated GTPase activity preincubated for 10 mins followed by GTP addition measured after 30 mins by absorbance based assay. The following applies: dose <= 35.0 µg/ml, time 40.0 min. In outline: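 S. aureus FtsZ (6 µM) preincubated 10 min at room temperature with a range of compound concentrations in 50 mM Hepes-KOH. KCl 300 mM, MgCl2 5 mM and GTP 1 mM then added, 30 min at 37 °C. Reaction quenched with Cytophos reagent for 10 min; released phosphate read at 620 nm.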

What is called MIC is the smallest concentration in the dilution series that meets the test's criterion for growth inhibition. As a reminder, the Tmax is the time from dosing to the highest level. As a reminder, the MBC is the smallest concentration meeting the test's criterion for killing. A lower MBC goes with more potent killing. Turning to `Cc1cc(Cl)ccc1-c1cccc(COc2ccc(F)c(C(N)=O)c2F)c1`, the MIC was 0.06 µg/mL (≈ 0.155 µM) in the data set with Staphylococcus aureus [1]; 0.016 µg/mL (≈ 0.0413 µM) in the data set with Bacillus subtilis [8]; 0.008 µg/mL (≈ 0.0206 µM) in the data set on Bacillus subtilis [9]; 0.125 µg/mL (≈ 0.322 µM) with Staphylococcus aureus [10]; greater than 128 µg/mL in the data set on Pseudomonas aeruginosa. In addition, the remaining at 0.75 h came to 0.46% in data set [2] and 10% in [11]. Also, the inhibition result in data set [3] and in data set [16] was “Active” each time. The Activity with Bacillus subtilis [4] is on record as greater than 60 um. Moreover, the remaining at 0.5 h in data set [5] came out at 1.74%. The remaining at 5 min in [6] came out at 97.1%. For the same compound, the Tmax in data set [7] stood at 30 min. In the data set with Staphylococcus aureus [12], this compound registered an MBC of 0.25 µg/mL (≈ 0.645 µM). For the same compound, the result with Bacillus subtilis [13] was Active. Besides, the remaining at 0 min in [14] was 100%. Also, the CLint scaled in [15] was 1070 mL/min/kg.
